Data set [1] concerns Hemoglobin HbA (Homo sapiens), P69905+P68871 [E7V]. Description: Induction of R-state stabilization of Hb betaGlu6Val mutant in sickle disease patient purified HbS/HbA mixture assessed as change from baseline of partial pressure of O2 at which HbS is 50% saturated with O2 at 30 uM preincubated for 45 mins followed by oxygenation for 10 mins and subsequent deoxygenation by hemoximetry relative to control. In a few lines: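 Oxygen equilibrium curves were run on a Hemox Analyzer using Hb purified from sickle disease blood (an HbA/HbS mixture) at 25 μM. Compound was tested at 30 μM, or at 500 μM where noted. The read-out was the % change from baseline in the pO2 at which HbS is 50% saturated (Δp50).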

Data set [2] shares this test system. In words: Induction of R-state stabilization of Hb betaGlu6Val mutant in sickle cell disease transfused human whole blood assessed as change from baseline of partial pressure of O2 at which HbS is 50% saturated with O2 at 1 mM preincubated for 45 mins followed by 20 mins oxygenation/deoxygenation cycle by hemoximetry relative to control. In a few lines:
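Whole blood from transfused SCD subjects, at 20% hematocrit (Hb 1 mM), was run with compound at 1 mM. Oxygen equilibrium curves were measured by hemoximetry. The value is the % change from baseline in the pO2 giving 50% O2 saturation (Δp50).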

The species entered for another data set is Homo sapiens. In words: Induction of R-state stabilization of sickle cell Hb betaGlu6Val mutant purified from sickle cell patient assessed as inhibition of KH2PO4-induced polymerization by measuring change from baseline of delay time for onset of polymerization at 75 uM preincubated for 1 hr followed by deoxygenation for …. Details: scale not given: the % may be the effect or the level left.

For data set [3], the system named is Hemoglobin HbA (Homo sapiens), P69905+P68871 [E7V]. In words: Induction of R-state stabilization of Hb betaGlu6Val mutant in sickle disease patient purified HbS/HbA mixture assessed as change from baseline of partial pressure of O2 at which HbS is 50% saturated with O2 at 5 mM preincubated for 45 mins followed by 20 mins oxygenation/deoxygenation cycle by hemoximetry relative to control.

Data set [4] shares this test system. Description: Induction of R-state stabilization of Hb betaGlu6Val mutant in sickle disease patient purified HbS/HbA mixture assessed as change from baseline of partial pressure of O2 at which HbS is 50% saturated with O2 at 100 uM preincubated for 45 mins followed by 20 mins oxygenation/deoxygenation cycle by hemoximetry relative to control.
A further data set concerns Blood. In words: Half life in Sprague-Dawley rat blood at 7.2 to 120 mg/kg, po by LC-MS/MS analysis. Format: ADME, organism-based. Conditions: in vivo.
For a further data set, the system named is Rattus norvegicus. In words: Dose normalized AUC (0 to infinity) in Sprague-Dawley rat at 7.2 to 120 mg/kg, po by LC-MS/MS analysis. Format: ADME, organism-based. Particulars: in vivo. In a few lines: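 Rat oral PK: AUC(0–∞) divided by the oral dose, expressed as (ng·h/mL)/(mg/kg).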
The nature of data set [5]: Ratio of drug level in Sprague-Dawley rat RBC to plasma at 7.2 to 120 mg/kg, po by LC-MS/MS analysis. Conditions: red blood cells (RBC) / plasma. Format: ADME, organism-based.

Data on 42 molecules can be found in ChEMBL document CHEMBL4002644, “Discovery of GBT440, an Orally Bioavailable R-State Stabilizer of Sickle Cell Hemoglobin” (ACS Med Chem Lett, 2017).

Calls of active or inactive are those of the source. The calls are words filed in the database; no cut-off is given here.

The term Kp denotes tissue or fluid exposure divided by exposure in the circulation.

Take `COc1cc(C=O)c(OCc2cncc(-c3ccn(C)n3)c2)cn1`: the Activity in data set [1] worked out at 29.4%.

As for `COc1cc(C=O)c(OCc2nccc3ccccc23)cn1`, the Activity in data set [1] is 40.2%.

For `COc1cc(C=O)c(OCc2cccnc2-c2ccnn2CCO)cn1`, the Activity in data set [1] was 32.7%; in data set [2] it was 64.7%; in the data set filed under Homo sapiens, 105%.

`COc1cc(C=O)c(OCc2ccnc3cccnc23)cn1`: the Activity in data set [1] was 23.1%.

As to `COc1cc(C=O)c(OCc2cc3ccccc3nc2Cl)cn1`, the Activity in data set [1] is 4%.

Consider `COC(=O)c1cc(COc2cnc(OC)cc2C=O)c2nccn2c1`, for which, in data set [1], the Activity was found to be 16.4%.

As for `COc1cc(C=O)c(OCc2cccc3ocnc23)cn1`, the Activity in data set [1] was 37%.

`O=Cc1ccc(CO)o1`: in data set [3], the result was Active.

As to `COc1cc(C=O)c(OCc2cccc3c2cnn3C)cn1`, the Activity in data set [1] worked out at 32.7%.

`COc1cc(C=O)c(OCc2cncc(-c3ccn[nH]3)c2)cn1`: the Activity in data set [1] is 9%.

`COc1cc(C=O)c(OCc2cccnc2-c2[nH]ncc2C)cn1`: the Activity in data set [1] was 51.7%; in data set [2], 43.1%; in the data set filed under Homo sapiens it was 64.5%.

On to `COc1cc(C=O)c(OCc2c(-c3cc[nH]n3)ccn3ccnc23)cn1`, for which the Activity in data set [1] came to 29.1%.

With `CC(C)n1nccc1-c1ncccc1COc1cnc(O)cc1C=O`, the Activity in data set [1] was determined as 59.6%; in data set [2], 62.5%; in the data set filed under Homo sapiens, 128%.

For the molecule `COc1ccc(OCc2cccnc2)c(C=O)c1`, the Activity in data set [1] was determined as 34%. Moreover, the result in data set [4] was Active.

As to `COc1cc(C=O)c(OCc2cccn3ccnc23)cn1`, the Activity in data set [1] was found to be 44.4%.

As for `COc1cc(C=O)c(OCc2cccnc2-c2c(C)cnn2C)cn1`, the Activity in data set [1] turned out to be 27.4%; in the data set filed under Homo sapiens, 64.5%.

Turning to `COc1cncc(OCc2cccnc2-c2ccnn2C(C)C)c1C=O`, the Activity in data set [1] turned out to be 54.5%; in data set [2], 55%; in the data set filed under Homo sapiens, 131%. In the data set on Blood, the t1/2 is 2.5 h. The same molecule returned an AUC/dose with Rattus norvegicus of 36.4 ng·h/mL/mg/kg.

As for `CC(C)n1nccc1-c1ncccc1COc1cccnc1C=O`, the Activity stood at 53.3% in data set [1], 56.4% in data set [2] and 70.3% in the data set filed under Homo sapiens. In addition, the t1/2 with Blood was determined as 0.7 h. The AUC/dose with Rattus norvegicus came to 34.2 ng·h/mL/mg/kg.

Turning to `COc1cc(C=O)c(OCc2cc(C#N)cn3ccnc23)cn1`, the Activity in data set [1] was determined as 3.5%.

For the molecule `Cc1ccc(OCc2cccnc2-c2ccnn2C(C)C)c(C=O)n1`, the Activity in data set [1] was 61.7%; in data set [2] it was 65.4%; in the data set filed under Homo sapiens, 62.6%. This molecule also yielded a t1/2 with Blood of 1.5 h. In addition, the AUC/dose in the data set with Rattus norvegicus was 1710 ng·h/mL/mg/kg.

As to `COc1cc(C=O)c(OCc2cccn3cncc23)cn1`, the Activity in data set [1] is 37.9%.

As for `COc1cc(C=O)c(OCc2cc(-c3ccn[nH]3)cn3ccnc23)cn1`, the Activity in data set [1] came to 2.8%.

Regarding `COc1cc(C=O)c(OCc2ccc3ccncc3c2)cn1`, the Activity in data set [1] was 13.7%.

For the molecule `CC(C)n1nccc1-c1ncccc1COc1cccc(F)c1C=O`, the figures for the Activity (in data set [1]; in data set [2]; in the data set filed under Homo sapiens) were 67.8%, 72.8% and 104%, respectively. For the same molecule, the t1/2 with Blood worked out at 2.7 h. The molecule further showed an AUC/dose in the data set with Rattus norvegicus of 438 ng·h/mL/mg/kg.

`COc1cc(C=O)c(OCc2cccnc2-c2ccnn2C(C)C)cn1`: the Activity was 66.2% in data set [1], 66.9% in data set [2] and 115% in the data set filed under Homo sapiens. Besides, the t1/2 in the data set on Blood is 2.7 h. Moreover, the Kp in data set [5] is 38. The molecule further showed an AUC/dose in the data set on Rattus norvegicus of 20.6 ng·h/mL/mg/kg.

On to `COc1cc(C=O)c(OCc2cncc(-c3nnn[nH]3)c2)cn1`, for which the Activity in data set [1] was found to be 21.9%.

For the molecule `COc1cc(C=O)c(OCc2cccc3ncccc23)cn1`, in data set [1], the Activity was 36%.

Take `CC(C)n1nccc1-c1ncccc1COc1ccccc1C=O`: the Activity was 80.6% in data set [2] and 136% in the data set listed under Homo sapiens. In the data set on Blood, this molecule showed a t1/2 of 2.1 h. In the data set with Rattus norvegicus, this molecule yielded an AUC/dose of 1059 ng·h/mL/mg/kg.

As for `COc1cc(C=O)c(OCc2cc3ccccc3nc2-c2ccn[nH]2)cn1`, the Activity in data set [1] is 14.2%.

With `COc1cc(C=O)c(OCc2cc(-c3cn[nH]c3)cn3ccnc23)cn1`, the Activity in data set [1] was determined as 28.2%.

In the case of `COc1cc(C=O)c(OCc2cc(-c3nn[nH]n3)cn3ccnc23)cn1`, the Activity in data set [1] worked out at 21.1%.

As for `CC(C)n1nccc1-c1ncccc1COc1cncc(O)c1C=O`, the Activity in data set [1] was 70.5%; in data set [2], 72.5%; in the data set filed under Homo sapiens it was 167%. Moreover, the t1/2 in the data set with Blood turned out to be 8.1 h. The AUC/dose with Rattus norvegicus was determined as 10887 ng·h/mL/mg/kg.

As for `COc1cc(C=O)c(OCc2cccn3c(C)nnc23)cn1`, in data set [1], the Activity was 42.2%.

`COc1cc(C=O)c(OCc2ccc3ccccc3n2)cn1`: the Activity in data set [1] worked out at 43.2%.

`COCCOc1cc(C=O)c(OCc2cccnc2-c2ccnn2C(C)C)cn1`: the Activity came out at 55.9% in data set [1], 68.9% in data set [2] and 77.8% in the data set listed under Homo sapiens. The molecule further registered a t1/2 in the data set with Blood of 1.5 h. This molecule came in with an AUC/dose in the data set with Rattus norvegicus of 1950 ng·h/mL/mg/kg.

`COc1cc(C=O)c(OCc2cncc(-c3ccnn3C)c2)cn1`: the Activity in data set [1] is 11.2%.

Take `COc1cc(C=O)c(OCc2cccnc2-n2cccn2)cn1`: the Activity in data set [1] is 31.8%.

As for `COc1cc(C=O)c(OCc2cccnc2-c2ccn[nH]2)cn1`, the results for the Activity in data set [1] and in data set [2] were 40.2% and 19.2%, respectively.

Consider `CC(C)n1nccc1-c1ncccc1COc1cnc(OC(F)F)cc1C=O`, for which the values for the Activity (in data set [1]; in data set [2]; in the data set listed under Homo sapiens) were 43.1%, 49.7% and 73.1%, respectively.

For the molecule `COc1ccc(OCc2cccn3ccnc23)c(C=O)c1`, in data set [1], the Activity was found to be 33%. Besides, the outcome in data set [4] was Active.

Take `COc1cc(C=O)c(OCc2cc(Br)cn3ccnc23)cn1`: the Activity in data set [1] came out at 11.7%.

For the molecule `COc1cc(C=O)c(OCc2cnccc2-c2cn[nH]c2)cn1`, in data set [1], the Activity is 17.1%.
